Source: PubChem
EBV gp42 block: inhibitors of Epstein-Barr virus glycoprotein 42 | Fluorescence polarization binding assay, mP read-out | inhibition, % (tested at 21.74 µM) | actives 0.42% (n = 220,000) | AID 1085
Target sequence (Q1HVG2 whole entry, looked up): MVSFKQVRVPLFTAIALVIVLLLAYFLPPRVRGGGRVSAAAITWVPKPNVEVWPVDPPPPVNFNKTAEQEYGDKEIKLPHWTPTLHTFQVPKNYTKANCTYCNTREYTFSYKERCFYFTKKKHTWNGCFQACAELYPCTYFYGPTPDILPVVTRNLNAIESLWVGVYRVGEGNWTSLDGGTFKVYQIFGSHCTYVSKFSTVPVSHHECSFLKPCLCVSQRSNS
MEX-5 binding: C. elegans MEX-5 TCR-2 RNA binding activity. activity score (negative = inhibition of binding), % at 10 µM. Q9XUB2. MEX-5/FITC-TCR2 RNA binding, fluorescence polarization; stronger effect = lower value. AID 1832. actives 0.38% (n = 300,000);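 active = inhibition past about -25% in most replicates, and total fluorescence under double the plate's negative control median, limit read from the data; inconclusive = replicates evenly split on the limit, or fluorescence at least double controls; inactive = too little inhibition in most replicates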;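 also: 0% = DMSO and -100% = 5 µM competing unlabeled TCR2 RNA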
PKD1 kinase inh: blocks activity of human protein kinase D1 | AID 797 | inhibition, % (concentration not given with the values) | actives 0.056% (n = 200,000) | PKD1 kinase fluorescence polarization assay | Q15139
Runt-SMMHC FRET: Runt domain-CBFb-SMMHC interaction inhibition | Q01196+Q13951 | Cerulean-Runt/Venus-CBFb-SMMHC FRET ratio 530/480, 1 h | inhibition, % at 20 µM | actives 0.74% (n = 220,000) | AID 1434;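 active = mean inhibition across duplicate retests at 20 µM reaching about 50%, limit read from the data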;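 also: 0% = DMSO wells and 100% = wells with excess untagged CBFb-SMMHC; inhibitors lower the FRET ratio by blocking Runt binding to CBFb-SMMHC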
Runt-CBFb FRET: blocks binding of human RUNX1 Runt domain to CBFb. actives 0.46% (n = 220,000). inhibition, % at 20 µM. Cerulean-Runt/Venus-CBFb FRET ratio 530/480, 1 h;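 active = inhibition over about 50% at 20 µM in the single-dose screen, limit read from the data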;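 also: 0% = DMSO wells and 100% = excess unlabeled CBFb competitor control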
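System: Cerulean-labeled Runt domain protein | Quantity: 100 nM of each labeled protein | Schedule: 1 h compound exposure, room temperature | Detection: Fluorescence energy transfer, 422 nm excitation, 530/480 nm emission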
RanGTP-Impb inh: inhibitors of RanGTP-importin-beta interaction, primary screen, biochemical, FRET, CFP-Ran, YFP-importin-beta, homogeneous; cell-free CFP-Ran/YFP-importin-beta FRET ratio; inhibition, % (test concentration not listed); actives 1.1% (n = 300,000); AID 2216;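 active = more than half of the replicate wells show a fall in the fluorescence ratio signal beyond about 16%, limit read from the data, passing the limit was not always enough; inconclusive = exactly half of the replicate wells pass the set limit; inactive = fewer than half of replicates pass the limit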;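 also: 0% = DMSO wells and 100% = Ran loaded with GDP instead of GTP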
* hit, by the source's call; ? = inconclusive; nt = no result given. Hits are enriched below; roughly 2% of the tested compounds scored in any of these assays. Rule as the data show it, unless noted: active = inhibition above about 50%; inactive = the rest.

SMILES | EBV gp42 block | MEX-5 binding | PKD1 kinase inh | Runt-SMMHC FRET | Runt-CBFb FRET | RanGTP-Impb inh
CCCc1cc(=O)n(-c2nc3ccccc3s2)[nH]1 | 69.5* | nt | nt | -0.5 | 1.0 | -3.7
COc1cc(/C=C(\C#N)C(=O)Nc2cccc3ncccc23)ccc1O | -4.6 | -1.7 | -1.2 | 91.7* | 84.5* | 62.8*
O=c1oc2ccc3ccccc3c2c2c1SC(C(F)(F)F)C2 (stereo not drawn) | -9.3 | -2.0 | -3.5 | 53.5* | 22.0 | 9.9
N#C/C(=C\c1ccccc1Cl)C(=O)Nc1ccccn1 | nt | -6.0 | nt | nt | nt | 44.2*
Cc1ccc(S(=O)(=O)c2cc3ccc(O)cc3oc2=O)cc1C | nt | 0.9 | nt | nt | nt | 131.8*
Cn1c(N)c(S(=O)(=O)N2CCN(c3ccccc3Cl)CC2)c(=O)n(C)c1=O | nt | 4.4 | nt | nt | nt | 26.2*
Cc1ccccc1N1C(=O)C(Cc2ccc(F)cc2)S/C1=C(\C#N)C(N)=O (stereo not drawn) | -25.9 | -1.3 | nt | -5.3 | 0.1 | -0.8
Cc1ccc2nc(NC(=O)C3CCCN(S(=O)(=O)c4cnc[nH]4)C3)sc2c1 (stereo not drawn) | -9.5 | 2.3 | 14.3 | -4.6 | -1.1 | -3.3
CCN(CC)c1cc(C)c(C#N)c2nc3ccccc3n12 | -0.2 | -2.5 | nt | 90.1* | 55.0* | 31.9*
Cc1cccc(NC(=O)CSc2cc(C)c(C#N)c3nc4ccccc4n23)c1 | -20.9 | -2.5 | nt | 80.2* | 29.7 | 0.3
Cc1ccc(C)n1-c1nccc(-c2ccco2)n1 | 5.8 | 0.5 | -6.1 | 85.9* | 31.5 | 13.2
NC(=O)C1(N2CCCCC2)CCN(C(=S)Nc2cc(F)cc(F)c2)CC1 | -8.6 | 0.3 | -6.0 | 1.5 | 0.0 | -4.6
CC(=O)Nc1ccc(NC(=O)CSc2nnc(-c3cc(C)[nH]n3)n2N)cc1 | nt | 1.3 | nt | nt | nt | -0.2
CN(C)CCCNC(=S)NCCNc1nc2cc3c(cc2cc1C#N)OCO3 | -8.4 | 2.9 | -10.1 | 112.7* | 83.6* | 71.6*
Cc1nc2ccc(C(=O)N3CCN(Cc4ccccc4)CC3)cc2[nH]1 | nt | -1.2 | nt | nt | nt | -1.2
Cc1ccc2nc3c(cc(C(=O)NCCN4CCOCC4)c(=N)n3CCCN3CCOCC3)c(=O)n2c1 | nt | -0.4 | nt | nt | nt | 143.3*
Cn1cc(/C=C2\SC(=S)N(N3CCOCC3)C2=O)c2ccccc21 | 39.1 | 0.1 | nt | -34.0 | -1.6 | -2.5
Cc1ccccc1NC(=O)CSc1nc(=O)n(CCN2CCOCC2)c2c1CCCC2 | nt | -1.4 | nt | nt | nt | ?
COc1ccc2sc3ccccc3c(=O)c2c1 | 7.7 | -6.0 | 13.1 | -19.8 | 10.1 | 94.7*
CC(C)c1ccc(C2C(C#N)=C(N)N3C(=C2C#N)Sc2ccccc23)cc1 (stereo not drawn) | -33.9 | -120.4* | -1.0 | -53.8 | 3.4 | 8.7
Oc1ccc(-c2nc3ccccc3s2)c(O)c1 | -10.4 | 1.2 | nt | 8.3 | 6.2 | -4.5
COc1ccc(C2=CC3=C(Br)C(=O)C(C)(OC(=O)C4CCCC4)C(=O)C3=CO2)cc1 (stereo not drawn) | -14.4 | ? | nt | 18.4 | 63.6* | -5.0
CNC(=O)/C(C#N)=C/c1c(N2CCCCCC2)nc2ccccn2c1=O | nt | 1.1 | nt | nt | nt | 1.8
Cc1cccn2c(=O)c3cc(C(=O)NCc4cccnc4)c(=N)n(C)c3nc12 | nt | nt | nt | 74.2* | 98.4* | nt
CN=Cc1sc2ccccc2c1O | 3.1 | -4.4 | -5.3 | 54.2 | 27.9 | 13.4
COCCNC(=S)NCc1ccc2[nH]c3c(c2c1)CCCC3 | -10.1 | 1.4 | -4.6 | -21.6 | -9.0 | 19.3*
CCCCNc1c(NC(C)=O)c(=O)oc2ccccc12 | -1.4 | -0.8 | -3.6 | 1.9 | 1.3 | 0.8
Oc1c(Br)cc(Br)c(/C=N/n2c(-c3ccccc3)n[nH]c2=S)c1Br | nt | -37.4* | nt | nt | nt | 2.2
Cc1ccccc1Oc1nc2c(C)cccn2c(=O)c1/C=C(\C#N)C(=O)NC1CCS(=O)(=O)C1 (stereo not drawn) | -4.6 | 1.7 | nt | 75.6* | 112.7* | 13.0
Fc1ccc(C2CC(c3ccco3)=NN2c2ccccc2)cc1 (stereo not drawn) | -11.9 | 2.7 | -7.2 | -0.1 | 0.4 | 5.3
